From PubChem
RGS4 pot: potentiators or activators of RGS4; B-score at 10 µM; actives 0.92% (n = 310,000); HEK293 M3R/inducible RGS4, carbachol calcium flux Fluo4; stronger effect = lower value;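 active = B-score of the integrated calcium signal more than 4 SD below the library mean, with starting fluorescence not abnormally high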;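 also: negative B-score means reduced calcium response which marks RGS4 activation or potentiation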
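Detection: kinetic calcium fluorescence imaging with Fluo4-AM dye, 2 µM / Material: HEK293 cells with stable M3R and inducible RGS4 / Schedule: recording 10 s baseline at 1 Hz, 100 s post-agonist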
MrgX1 agonist: activates human MrgX1 receptor signaling; B-score at 10 µM; Q96LB2; MrgX1-HEK293 cells, Fluo-4 calcium fluorescence, agonist mode; stronger effect = higher value; AID 588627; actives 0.44% (n = 310,000);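 active = calcium response B-score plate-corrected fluorescence ratio at least 3 library SD, with starting fluorescence B-score inside 5 SD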
Target sequence (Q96LB2 whole entry, looked up): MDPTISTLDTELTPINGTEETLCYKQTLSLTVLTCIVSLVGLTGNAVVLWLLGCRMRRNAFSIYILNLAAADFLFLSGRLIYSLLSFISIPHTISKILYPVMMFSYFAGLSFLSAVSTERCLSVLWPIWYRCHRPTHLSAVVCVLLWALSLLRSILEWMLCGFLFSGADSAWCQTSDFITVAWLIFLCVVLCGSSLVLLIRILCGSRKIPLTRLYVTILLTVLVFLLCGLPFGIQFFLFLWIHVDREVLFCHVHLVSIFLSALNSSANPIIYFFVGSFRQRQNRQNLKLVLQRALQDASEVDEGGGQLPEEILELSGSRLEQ
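Material: HEK293 cells stably expressing human MrgX1 receptor | Quantity: 15,000 cells per well | Times: Cells plated overnight, dye loaded 0.5 h 37 °C, 0.5 h room temperature | Measured by: Kinetic Fluo-4 NW fluorescence of intracellular calcium | Control set: Positive and negative controls per plate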
RGS4 inh: human RGS4 inhibition; actives 0.45% (n = 310,000); HEK293 M3R/RGS4 inducible, Fluo-4 calcium flux; stronger effect = higher value; triggered by carbachol at its EC20; B-score at 10 µM; P49798;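 active = B-score, a plate-corrected calcium signal, over three deviations above library mean, with baseline fluorescence within five deviations of library mean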;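 also: RGS4 expression induced by doxycycline in cells with stable M3 receptor; B-score is computed from the integrated fluorescence ratio over baseline after carbachol; higher B-score means a larger calcium signal and so more RGS4 inhibition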
MrgX1 antag: human MrgX1 receptor antagonism, primary screen. MRGX1-HEK293 calcium flux, Fluo-4, BAM8-22 antagonism; stronger effect = lower value. actives 1.3% (n = 310,000). B-score at 10 µM. Q96LB2;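 active = calcium-response B-score plate-corrected more than 3 library SD below zero, starting fluorescence within 5 deviations, no agonist response on first addition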;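 also: peak minus trough fluorescence over baseline after final BAM8-22 challenge near maximal dose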
MrgX1 allo act: human MrgX1 positive allosteric modulation, primary screen; Q96LB2; MrgX1-HEK293, Fluo-4 calcium flux, FDSS; stronger effect = higher value; B-score at 10 µM; actives 0.63% (n = 310,000);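 active = plate-corrected calcium response at least 3 library SD above typical, normal starting fluorescence, not activating the receptor alone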;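 also: compound read alongside a low EC10 to EC30 dose of BAM8-22 agonist; peak minus trough fluorescence over baseline measured at the second addition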
RGS4 inh valid: RGS4 inhibitor validation | calcium response, % at 10 µM | shares compounds with RGS4 inh | AID 492999 | HEK293 M3R/RGS4, carbachol calcium Fluo-4 fluorescence; carbachol added at its EC20; 0 = buffer wells, 100 = carbachol control | actives 65% (n = 1,700);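 active = duplicate-averaged calcium response above the buffer-only control mean plus 5 SD of those controls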;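 also: integrated fluorescence ratio F max minus min over baseline F0; higher response in RGS4-induced cells means RGS4 inhibition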
RGS4 uninduced: non-induced cell nonspecific activity of RGS4 inhibitors; shares compounds with RGS4 inh; HEK293 M3R non-induced, carbachol calcium Fluo-4; submaximal (EC20) carbachol stimulus; buffer wells 0%, carbachol control wells 100%; activity (percent), % at 10 µM; actives 20% (n = 1,900); AID 493000; call rule not given here;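 also: RGS4 induction absent so cells express M3R without RGS4; higher means more calcium signal and flags a non-specific hit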
M3R basal Ca ctr: second RGS4 inhibitor counter-screen in uninduced cells lacking carbachol. actives 22% (n = 1,900). shares compounds with RGS4 inh. HEK293 M3R/RGS4 non-induced, Fluo-4 calcium, no carbachol; normalised: buffer wells 0%, carbachol wells 100%. calcium response (agonist-mode artifact), % at 10 µM. AID 493001;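 active = duplicate-averaged calcium rise in uninduced cells above buffer wells' mean plus 5 SD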
Starred values were filed as active, the others as inactive; i = inactive; . = not tested or not shown. The list is not random: actives were taken first. Their share in the collection is about 3.5%.

SMILES	RGS4 pot	MrgX1 agonist	RGS4 inh	MrgX1 antag	MrgX1 allo act	RGS4 inh valid	RGS4 uninduced	M3R basal Ca ctr
CCCCCCOc1ccc(/C(N)=N/O)cc1	i	i	i	i	i	.	.	.
O/N=C/c1cn(-c2ccccc2)nc1-c1ccccc1	i	i	i	i	i	.	.	.
CCN(CC(=O)NC1CCS(=O)(=O)C1)S(=O)(=O)c1ccc(C)c(C)c1 (stereo not drawn)	i	i	i	i	i	.	.	.
CC(C)C[C@H](NC(=O)c1nc[nH]c1C(=O)NCCCCCNC(=O)OC(C)(C)C)C(=O)OCc1ccccc1	i	i	i	i	i	.	.	.
COc1ccccc1N1CCN(C(=O)c2oc3cc(C)c(C)cc3c2C)CC1	i	.	i	.	.	.	.	.
O=C(NCc1ccco1)C1CCCN(S(=O)(=O)c2ccc(Br)cc2)C1 (stereo not drawn)	i	i	i	i	i	.	.	.
O=C(O)C(c1ccccc1)N1C(=O)/C(=C\c2ccc(-c3ccc(Br)cc3)o2)SC1=S (stereo not drawn)	-7.76*	.	9.56*	.	.	9.0%*	i	234.0%*
NC(=O)N/N=C/c1ccc(-n2nncc2-c2ccc(Cl)cc2)cc1	i	i	6.25*	i	i	20.0%*	41.0%*	i
COc1cc(-c2cc(C(=O)Nc3ccc(S(=O)(=O)NCc4ccco4)cc3)c3ccccc3n2)cc(OC)c1OC	i	i	i	i	i	.	.	.
O=C(CSCC(=O)N1CCN(c2ccccc2)CC1)Nc1nc(-c2ccc(Cl)s2)cs1	i	i	i	i	i	i	i	i
CCOC(=O)Nc1ccc2c(c1)N(C(=O)CN1CCN(CCO)CC1)c1ccccc1CC2	i	i	i	i	i	.	.	.
Cc1ccc2[nH]c3c(c2c1)CN(C(=O)CN1c2ccc(F)cc2CCC1C)CC3 (stereo not drawn)	i	i	8.97*	i	i	23.0%*	i	i
COc1ccc(NS(=O)(=O)c2csc(C(N)=O)c2)cc1	i	i	i	i	i	.	.	.
Cc1cc(C)cc(-n2c3nc4ccccc4nc3c3c(=O)n(Cc4ccco4)cnc32)c1	i	i	5.87*	i	i	11.5%*	i	15.0%*
O=C1/C(=C/c2ccc([N+](=O)[O-])cc2)C=C(c2ccccc2)N1c1ccc(O)cc1	i	i	5.08*	i	i	9.0%*	i	i
COc1cc(C2C(C#N)=C(N)Oc3c2c(-c2ccccc2)nn3-c2ccccc2)cc(OC)c1OC (stereo not drawn)	i	i	i	i	i	.	i	i
C[C@H]1C(=O)N(C)CCN1C(=O)c1cccc(OC2CCN(CC(C)(C)C)CC2)c1	i	i	i	i	i	.	.	.
COc1ccc(OC)c(-c2csc(NC(=O)CN3C(=O)C4CCCCC4C3=O)n2)c1 (stereo not drawn)	i	i	i	i	i	.	.	.
C[C@]12C(=O)N(c3ccc(Cl)cc3)C(=O)N1[C@@H]1c3ccccc3OC[C@@H]1[C@H]2c1ccccc1	i	i	i	i	i	i	i	i
Cc1nc(N2C(=O)C(=O)/C(=C(/O)c3ccccc3)C2c2ccco2)sc1C (stereo not drawn)	i	i	6.39*	i	i	8.5%*	i	i
CC(C)c1nnc(SCC(=O)NC2CCCCC2)n1C	i	i	i	i	i	.	.	.
Cn1cccc1/C=C1\SC(=Nc2ccccc2)NC1=O	i	i	i	i	i	.	.	.
CC(=O)Nc1ccc(Br)c2ccccc12	i	i	i	i	i	.	.	.
COc1ccc(/C=C2\CCC/C(=C\C=N\N(C)C)C2=O)cc1	i	i	i	i	i	.	.	.
Cc1nnc(SCc2nc(N)nc(Nc3ccccc3)n2)s1	i	i	5.42*	i	i	13.5%*	i	i
NC(=O)c1cc(C(=O)c2ccccc2Cl)c[nH]1	i	i	i	i	i	.	.	.
